According to ChEMBL document CHEMBL1139333, “Search for new pharmacophores for antimalarial activity. Part I: synthesis and antimalarial activity of new 2-methyl-6-ureido-4-quinolinamides” (Bioorg Med Chem, 2009):
Converted amounts (≈) assume the structure as drawn.

Columns and labels:
[1] = tested on: Escherichia coli; assay: Antibacterial activity against Escherichia coli after 24 hrs by NCCLS method; format: functional
Method in brief: (§1)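 Bacteria grown on nutrient agar at 37 °C for 24 h, then suspended in normal saline with 0.05% Tween 20 at about […] cells/mL (0.5 McFarland). MIC by NCCLS broth microdilution in Mueller Hinton broth with twofold serial dilutions. Compounds were dissolved in DMSO at 1 mg/mL (stock). Growth, drug and blank controls were included.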

[2] = tested on: Pseudomonas aeruginosa; assay: Antibacterial activity against Pseudomonas aeruginosa after 24 hrs by NCCLS method; format: functional; method in brief: as §1
[3] = tested on: Enterococcus faecalis; assay: Antibacterial activity against Streptococcus faecalis after 24 hrs by NCCLS method; format: functional; method in brief: as §1
[4] = tested on: Plasmodium falciparum; assay: Antimalarial activity against chloroquine-sensitive Plasmodium falciparum 3D7 infected erythrocytes after 72 hrs by MSF assay; conditions: 3D7, 72 h
[5] = tested on: Plasmodium falciparum; assay: Antimalarial effect as schizonticidal activity against chloroquine-sensitive Plasmodium falciparum 3D7 after 40 hrs; conditions: 3D7, 40 h
[6] = tested on: Klebsiella pneumoniae; assay: Antibacterial activity against Klebsiella pneumoniae after 24 hrs by NCCLS method; format: functional; method in brief: as §1
[7] = Selectivity index, ratio of CC50 for african green monkey (Cercopithecus aethiops) Vero cells to IC50 for Plasmodium falciparum 3D7; format: functional
[8] = tested on: Staphylococcus aureus; assay: Antibacterial activity against Staphylococcus aureus after 24 hrs by NCCLS method; format: functional; method in brief: as §1
[9] = tested on: Plasmodium yoelii; assay: Antimalarial activity as parasitaemia after 28 days against chloroquine-resistant Plasmodium yoelii N67 infected Swiss mice (Mus musculus) at 50 mg/kg peroral dose over 4 days; format: functional; conditions: route oral
Method in brief: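 Swiss mice (25 g, either sex, n=5) infected on day 0 with 1 × 10⁶ P. yoelii N67 chloroquine-resistant parasitized cells. Test compounds were given orally as an aqueous suspension at 50 mg/kg from day 0 to 3; vehicle controls were run alongside. Parasitaemia was counted on tail-vein thin smears on days 4, 7, 14, 21 and 28, or until death.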

[10] = tested on: Plasmodium yoelii; assay: Antimalarial activity as parasitaemia after 28 days against chloroquine-resistant Plasmodium yoelii N67 infected Swiss mice (Mus musculus) at 50 mg/kg peroral dose over 7 days; format: functional; conditions: route oral
[11] = tested on: Plasmodium yoelii nigeriensis; assay: Antimalarial activity at day 28 against Plasmodium yoelii nigeriensis MDR infected Swiss mice (Mus musculus) at 100 mg/kg peroral dose for 7 days; format: functional; conditions: route oral
[12] = tested on: Plasmodium yoelii nigeriensis; assay: Antimalarial activity as parasitaemia against Plasmodium yoelii nigeriensis MDR infected Swiss mice (Mus musculus) at 100 mg/kg peroral dose over 4 days; conditions: route oral
[13] = tested on: Plasmodium yoelii nigeriensis; assay: Antimalarial activity day 28 against Plasmodium yoelii nigeriensis MDR infected Swiss mice (Mus musculus) as reduced parasitaemia at 100 mg/kg peroral dose for 7 days; format: functional; design: scale not given: the % may be the effect or the level left; conditions: route oral
[14] = tested on: Plasmodium yoelii nigeriensis; assay: Antimalarial activity as reduced parasitaemia after 28 days against Plasmodium yoelii nigeriensis MDR infected Swiss mice (Mus musculus) at 100 mg/kg peroral dose over 4 days; format: functional; design: scale not given: the % may be the effect or the level left; conditions: route oral
Method in brief: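 Swiss mice of either sex (25 g) inoculated on day 0 with 1 × 10⁶ P. yoelii nigeriensis MDR parasitized cells. Groups of five mice received an aqueous suspension orally at 100 mg/kg from day 0 to day 3. Five vehicle-only mice served as controls. Parasitemia was read from tail-vein thin blood smears on days 4, 7, 14, 21 and 28, or until death.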

[15] = tested on: Plasmodium yoelii; assay: Antimalarial activity as reduced parasitaemia after 28 days against chloroquine-resistant Plasmodium yoelii N67 infected Swiss mice (Mus musculus) at 50 mg/kg peroral dose over 7 days; format: functional; design: scale not given: the % may be the effect or the level left; conditions: route oral

Compound | MIC [1] [µg/mL] | MIC [2] [µg/mL] | MIC [3] [µg/mL] | IC50 [4] [µg/mL] | MIC [5] [µg/mL] | MIC [6] [µg/mL] | Selectivity Index [7] | MIC [8] [µg/mL] | Activity [9] [%] | Activity [10] [%] | Activity [11] [%] | Activity [12] [%] | Activity [13] [%] | Activity [14] [%] | Activity [15] [%]
Cc1cc(NC(=O)CN2CCN(C)CC2)c2cc(NC(=O)Nc3ccc(Cl)c(C(F)(F)F)c3)ccc2n1 | 1.56 (≈ 2.92 µM) | 12.5 (≈ 23.4 µM) | 3.1 (≈ 5.79 µM) | 0.0182 (≈ 0.034 µM) | 0.5 (≈ 0.935 µM) | 1.56 (≈ 2.92 µM) | 53.4 | 6.25 (≈ 11.7 µM) | 2.28 | 11 |  |  |  |  | 
Cc1cc(NC(=O)c2ccccc2)c2cc(NC(=O)Nc3cc(Cl)cc(Cl)c3)ccc2n1 | 0.0025 (≈ 0.00537 µM) | 12.5 (≈ 26.9 µM) | 0.01 (≈ 0.0215 µM) |  | 2 (≈ 4.3 µM) | 0.04 (≈ 0.086 µM) |  |  |  |  |  |  |  |  | 
Cc1cc(NC(=O)CN2CCN(C)CC2)c2cc(NC(=O)Nc3cccc(Cl)c3)ccc2n1 |  |  |  | 0.013 (≈ 0.0278 µM) | 0.25 (≈ 0.535 µM) |  | 549.7 |  |  |  | 50 | 18.8 |  |  | 
CCN1CCN(CC(=O)Nc2cc(C)nc3ccc(NC(=O)Nc4ccc(Cl)c(Cl)c4)cc23)CC1 |  |  |  |  | 0.5 (≈ 0.97 µM) | 12.5 (≈ 24.3 µM) |  | 6.25 (≈ 12.1 µM) |  |  |  |  |  |  | 
Cc1cc(NC(=O)CN2CCN(C)CC2)c2cc(NC(=O)Nc3ccc(C)c(Cl)c3)ccc2n1 | 6.25 (≈ 13 µM) | > 50 |  | 0.0033 (≈ 0.00686 µM) | 0.25 (≈ 0.52 µM) | 12.5 (≈ 26 µM) |  |  | 1.67 | 5.15 |  |  |  |  | 
Cc1cc(NC(=O)CN2CCN(C)CC2)c2cc(NC(=O)Nc3ccc(Br)cc3)ccc2n1 | 6.25 (≈ 12.2 µM) | 1.56 (≈ 3.05 µM) | 6.25 (≈ 12.2 µM) |  | 1 (≈ 1.96 µM) | 6.25 (≈ 12.2 µM) |  |  |  |  |  |  |  |  | 
Cc1cc(NC(=O)c2ccco2)c2cc(NC(=O)Nc3cccc(C#N)c3)ccc2n1 |  |  |  | 0.0004 (≈ 0.000972 µM) | 0.5 (≈ 1.22 µM) |  |  |  |  |  | 1.84 | 0 | 91.29 | 100 | 
GENTAMICIN |  | 6.25 | 3.12 |  |  | 25 |  | 6.25 |  |  |  |  |  |  | 
Cc1cc(NC(=O)CN2CCCCC2)c2cc(NC(=O)Nc3ccc(Cl)c(C(F)(F)F)c3)ccc2n1 |  |  |  | 0.0358 (≈ 0.0689 µM) | 0.25 (≈ 0.481 µM) |  | 76.5 |  |  |  | 13.83 | 0.27 |  |  | 
CCN1CCN(CC(=O)Nc2cc(C)nc3ccc(NC(=O)Nc4cc(Cl)cc(Cl)c4)cc23)CC1 | 12.5 (≈ 24.3 µM) |  |  |  | 0.5 (≈ 0.97 µM) | 6.25 (≈ 12.1 µM) |  | 3.12 (≈ 6.05 µM) |  |  |  |  |  |  | 
Cc1cc(NC(=O)CN2CCN(C)CC2)c2cc(NC(=O)Nc3ccc(Cl)c(Cl)c3)ccc2n1 | 1.56 (≈ 3.11 µM) | 6.25 (≈ 12.5 µM) | 1.56 (≈ 3.11 µM) | 0.0022 (≈ 0.00439 µM) | 0.25 (≈ 0.499 µM) |  |  | 6.25 (≈ 12.5 µM) | 2.55 | 1.5 |  |  |  |  | 92.9
Cc1cc(NC(=O)c2cccc(Cl)c2)c2cc(NC(=O)Nc3ccc(Cl)cc3)ccc2n1 | 12.5 (≈ 26.9 µM) | 1.56 (≈ 3.35 µM) | 12.5 (≈ 26.9 µM) | 0.0144 (≈ 0.0309 µM) | 1 (≈ 2.15 µM) | 6.25 (≈ 13.4 µM) |  | 3.12 (≈ 6.7 µM) |  |  |  |  |  |  | 
Cc1cc(NC(=O)CN2CCN(C)CC2)c2cc(NC(=O)Nc3cc(Cl)cc(Cl)c3)ccc2n1 | 1.56 (≈ 3.11 µM) |  | 3.12 (≈ 6.23 µM) | 0.0004 (≈ 0.000798 µM) | 0.25 (≈ 0.499 µM) |  | 4404.8 |  | 4.78 | 15.5 |  |  |  |  | 
